Screening data (PubChem)
ABCB1 inh: ABCB1 efflux pump inhibitors, primary screen, cell-based, multiplex, flow cytometry, ABCG2 counter-screen. CCRF-Adr cells, JC-1 efflux. inhibition, % at 6.6 µM. 190,000 compounds, 0.067% hits. AID 1326, 2008; in the data active = inhibition above about 40%;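 also: 0% = vehicle and 100% = reference inhibitor; higher value means more JC-1 retained so stronger ABCB1 efflux block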
Target sequence (P08183 whole entry, looked up): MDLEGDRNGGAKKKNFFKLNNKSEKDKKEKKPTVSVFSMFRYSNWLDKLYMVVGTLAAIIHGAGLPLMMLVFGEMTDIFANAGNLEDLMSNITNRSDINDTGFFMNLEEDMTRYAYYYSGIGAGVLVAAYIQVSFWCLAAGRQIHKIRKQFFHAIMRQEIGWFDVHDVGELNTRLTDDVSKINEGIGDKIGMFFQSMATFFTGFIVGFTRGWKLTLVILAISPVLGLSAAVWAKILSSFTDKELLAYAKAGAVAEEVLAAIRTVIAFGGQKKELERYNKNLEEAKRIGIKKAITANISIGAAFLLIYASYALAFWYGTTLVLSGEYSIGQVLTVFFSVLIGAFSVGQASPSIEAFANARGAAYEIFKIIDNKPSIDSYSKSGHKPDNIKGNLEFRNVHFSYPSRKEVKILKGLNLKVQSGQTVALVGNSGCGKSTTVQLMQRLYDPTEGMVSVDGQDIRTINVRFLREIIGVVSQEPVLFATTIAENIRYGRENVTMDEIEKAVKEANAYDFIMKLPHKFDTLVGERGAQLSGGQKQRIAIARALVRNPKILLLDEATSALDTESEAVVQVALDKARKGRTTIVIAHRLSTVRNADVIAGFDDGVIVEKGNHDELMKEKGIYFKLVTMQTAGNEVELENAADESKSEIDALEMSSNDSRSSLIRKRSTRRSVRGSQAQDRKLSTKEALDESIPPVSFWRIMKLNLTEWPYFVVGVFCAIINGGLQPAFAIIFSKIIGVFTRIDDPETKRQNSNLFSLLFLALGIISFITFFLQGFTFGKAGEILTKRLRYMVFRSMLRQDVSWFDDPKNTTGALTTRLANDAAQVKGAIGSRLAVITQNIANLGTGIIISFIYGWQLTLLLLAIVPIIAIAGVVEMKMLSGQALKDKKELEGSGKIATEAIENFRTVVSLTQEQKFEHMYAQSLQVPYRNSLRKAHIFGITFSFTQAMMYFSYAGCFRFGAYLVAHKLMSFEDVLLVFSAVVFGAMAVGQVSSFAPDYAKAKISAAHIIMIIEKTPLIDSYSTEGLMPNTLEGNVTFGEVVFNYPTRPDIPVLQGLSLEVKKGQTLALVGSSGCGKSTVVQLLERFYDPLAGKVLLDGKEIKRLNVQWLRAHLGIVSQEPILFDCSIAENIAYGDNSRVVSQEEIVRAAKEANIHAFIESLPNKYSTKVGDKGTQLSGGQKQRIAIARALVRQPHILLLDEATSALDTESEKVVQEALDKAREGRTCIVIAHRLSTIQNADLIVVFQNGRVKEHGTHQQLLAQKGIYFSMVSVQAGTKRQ
Furin inh: human furin inhibitors, primary screen, biochemical, fluorescence intensity; inhibition, % at 20 µM or 30 µM; P09958; purified furin, fluorogenic substrate cleavage; AID 463115, 2010; 220,000 compounds, 0.061% hits; in the data active = inhibition above about 25%
PERK inhibitor: block of dimerizer-induced PERK translation repression, primary screen, PERK inhibitor project, CHO PERK-DD cells, SEAP luminescence, HTS; Eukaryotic translation initiation factor 2-alpha kinase 3 (Homo sapiens), Q9NZJ5; CHO PERK-DD fusion, SEAP luminescence translation reporter; inhibition, % at 5.6 µM; 220,000 compounds, 0.17% hits; AID 1416, 2008;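 active = inhibition above the mean inhibition of all tested compounds plus 3 SD, set separately per screening campaign, cut at about 2.9% in these data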;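 also: PERK kinase domain activated by AP20187 dimerizer at 100 nM; 0% = DMSO with dimerizer and 100% = rapamycin at 8.4 µM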
Efa HMGR inh: inhibitors of E. faecalis class II HMGR, primary screen, biochemical, Enterococcus faecalis; inhibition, % at 10 µM; purified E. faecalis HMGR, NADPH absorbance 340 nm kinetic; HMG-CoA reductase (Enterococcus faecalis, mvaE); 190,000 compounds, 0.41% hits;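 active = inhibition above a set limit, the median over all tested compounds plus 3 SD, cut at about 9.5% in these data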;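 also: enzyme runs in reverse so mevalonate oxidation gives rising NADPH absorbance; 0% = complete reaction with DMSO and 100% = background rate lacking mevalonate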
ABCG2 inh: ABCG2 efflux pump inhibitors, primary screen, multiplex with ABCB1, IgMXP3 cells, flow cytometry. inhibition, % at 6.6 µM. JC-1 efflux. 190,000 compounds, 0.1% hits. Broad substrate specificity ATP-binding cassette transporter ABCG2 (Homo sapiens), Q9UNQ0. AID 1325, 2008;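 active = inhibition above 80%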;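 also: 0% = DMSO and 100% = nicardipine control wells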
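test system = two drug-resistant human cell lines, ABCG2 and ABCB1 | amount = 3 million cells/mL final, two lines in 1:1 ratio | reagent = JC-1 transporter substrate | doses = one concentration, 6.6 µM final | incubation = 10 min at 25 °C | signal = flow cytometric JC-1 green MFI at 530 nm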
Rad51 HR inh: human RAD51 strand exchange inhibitors, primary screen, biochemical, fluorescence; hRad51 DNA strand exchange, fluorescence dequenching; inhibition, % at 10 µM; 200,000 compounds, 0.085% hits;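 active = inhibition above 40% at the single screening dose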;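 also: 0% = DMSO control wells and 100% = blanks with heterologous ssDNA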
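Assay system: Human Rad51 nucleoprotein filaments preassembled on unlabelled ssDNA | Reagent: Donor/quencher-labelled 47-bp dsDNA substrate | Doses: One concentration, 10 µM final | Times: 37 °C 15-min filament assembly, 30-min compound preincubation, 15-min exchange | Technique: Fluorescein emission 520 nm, excitation 485 nm | Benchmarks: Plate control and blank wells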
Active calls of the source: *; . = no result given. In the library only some 0.77% were active in any assay of this set; here they are far more common.

SMILES	ABCB1 inh	Furin inh	PERK inhibitor	Efa HMGR inh	ABCG2 inh	Rad51 HR inh
O=C(Nc1ccc(Oc2ccccc2)cc1)c1ccc(Cn2c(=O)[nH]c3ccsc3c2=O)cc1	-1	-13	1	20*	3	.
COc1cc(S(=O)(=O)NCCCN2CCOCC2)ccc1Cl	0	-26	2.9*	0	0	7
N#Cc1c(NC(=O)CCn2cnc3ccccc3c2=O)oc(-c2ccccc2)c1-c1ccccc1	0	28*	0	-1	0	-1
C=CCNC(=O)c1c(C(F)(F)F)nn(C)c1Cl	0	-28	0	9.6*	1	2
Nc1cccc(Oc2ccc([N+](=O)[O-])cc2)c1	-2	-20	2	10*	-4	4
Cc1ccc(N2N=C(c3ccc(F)cc3)CC2c2ccco2)cc1 (stereo not given)	1	-36	0	1	14	-6
COc1ccc(NC(=O)c2ccc(=O)oc2)cc1	0	-12	0	-3	0	.
N#C/C(=C\c1ccccc1)C(=O)OCC(=O)N1CCCC1	0	-27	1	-6	1	15
CCOC(=O)c1c(N)sc2c1CCC(C)C2 (stereo not given)	1	-6	0	-5	5	0
O=C(Oc1coc(CSc2nnc(NC(=O)C3CC3)s2)cc1=O)c1c(F)cccc1F	1	-25	0	-3	5	0
N#Cc1c(N)oc(-c2ccc3c(c2)OCO3)c1-c1ccc2c(c1)OCO2	0	1	-1	0	-1	-11
O=C(COc1ccccc1C(=O)N/N=C\c1ccc(O)c(O)c1)N/N=C/c1ccc(O)c(O)c1	-1	-13	2	29*	-2	.
CCN(C(=O)CN1CCN(c2ccccc2)CC1)c1c(N)n(Cc2ccccc2)c(=O)[nH]c1=O	1	-27	2	-4	3	-10
S=c1nc(-c2ccccc2)[nH]c2ccccc12	-1	-20	-1	-5	-2	4
Cc1cc(-c2ccccc2)nc(N(C)N)c1S(C)(=O)=O	0	-14	0	11*	1	6
Cc1ccc(N/C(N)=N/c2nc(C)cc(N3CCCCC3)n2)c(C)c1	2	-15	-1	2	0	5
O=[N+]([O-])c1ccccc1NCCNS(=O)(=O)c1ccc(Cl)cc1	1	-21	1	-3	13	.
COc1ccc(OC)c(NC(=O)c2ccccc2SC)c1	0	-23	-1	-3	2	5
Cc1ccc(S(=O)(=O)N(CC(=O)NCCSCc2ccco2)c2ccc(F)cc2)cc1	-1	-26	3.2*	-3	-2	.
CCCCn1c(=O)c(CCC(=O)OCC(=O)Nc2ccc(F)c(Cl)c2)nc2ccccc21	3	-9	0	-6	11	.
CCN(C(=O)Cn1cc(C(F)(F)F)ccc1=O)c1c(N)n(Cc2ccccc2)c(=O)[nH]c1=O	0	-31	0	16*	1	-6
COC(=O)c1ccc(OCC(=O)c2ccccc2)cc1	1	-20	-1	-5	3	-3
COC(=O)c1ccccc1OCCOCCOc1cccc2cccnc12	1	-12	-1	3	7	1
Cc1ccc(C#N)c(SCc2ccccc2[N+](=O)[O-])n1	4	-5	-1	4	55	1
O=C(NNC(=O)C1CCN(S(=O)(=O)c2ccc(Cl)cc2)CC1)c1ccncc1	0	-26	1	13*	1	0
SMILES	ABCB1 inh	Furin inh	PERK inhibitor	Efa HMGR inh	ABCG2 inh	Rad51 HR inh
Nc1cc(=O)[nH]c(=O)n1Cc1ccco1	0	26*	1	0	0	4
Cc1ccc(C)c(OCCn2c(=O)c3c(ncn3C3CCCC3)n(Cc3ccccc3)c2=O)c1	37	-5	-1	-5	84*	-19
O=C(Nc1ccc([N+](=O)[O-])cc1)Nc1ccc(OC(F)F)c(Cl)c1	27	-7	0	-3	86*	19
Cc1ccc(S(=O)(=O)ON2C(=O)c3ccccc3C2=O)c(C)c1	-1	-11	1	17*	-4	0
COc1ccc2nc(NC(=O)CSc3nnc(N)s3)sc2c1	-1	1	1	-1	-6	-7
Cc1ccc(C(=O)Nc2nccc(-c3cccs3)n2)cc1	1	-13	0	-5	4	1
CCc1ccc(S(=O)(=O)Nc2cc(SCC(=O)O)c(O)c3ccccc23)cc1	-1	-25	0	10*	-1	-2
CC1(C)CC(C)(c2ccc(O)cc2O)N(c2cccc(Cl)c2)C(=S)N1 (stereo not given)	0	-12	1	11*	0	-11
Cc1ccsc1C(=O)C1CCCN(Cc2cc(F)ccc2-n2cccn2)C1 (stereo not given)	4	-29	0	18*	12	-5
CCCN1C(=O)/C(=C/c2c(NCCCOCC)nc3c(C)cccn3c2=O)SC1=S	68*	-18	1	1	63	-126
CC(=O)Nc1c(C)ccc2nsnc12	0	-7	0	0	-1	-13
Cn1c(SCC(=O)N/N=C/C=C/c2ccco2)nc2ccccc21	-1	0	1	-1	-1	-2
C=CCN(CC=C)CCOc1cc(C)ccc1[N+](=O)[O-]	2	-19	0	-7	17	42*
CCC(CO)NCc1sccc1C (stereo not given)	0	-26	0	10*	1	11
CN(C)c1ccc(/C=N/NC(=O)c2ccccn2)cc1	.	10	1	.	.	7
Cc1onc(-c2c(F)cccc2Cl)c1C(N)=S	0	-22	1	2	0	-4
COc1ccc(CC(=O)Nc2cccc(-c3ccc4nncn4n3)c2)cc1OC	0	-14	0	-3	7	1
O=C(NC(=S)N(CC1CCC1)CC1CCCO1)c1cccc([N+](=O)[O-])c1 (stereo not given)	0	-23	-1	14*	3	2
O=C(O)C(Cc1ccccc1)N1C(=O)C2CCCCC2C1=O (stereo not given)	0	-30	1	17*	1	2
